# According to publication PMC3690701 (Bioorganic & medicinal chemistry, 2011):
# Legend:
# human Pgp = human Pgp (Homo sapiens, UniProt P08183); conditions: for logIC50: fitted parameter±standard error, GraphPad Prism, R123 efflux, MDCKII-MDR1
# human BCRP = conditions: 3H-labelled tariquidar 1 nM, reversed by fumitremorgin C; cited from earlier work
# Pgp/BCRP at the BBB [1] = conditions: mouse brain, unlabelled 1 0.1-10 mg/kg i.v.; cited from earlier work
# Pgp = conditions: cited from earlier work
# Pgp/BCRP at the BBB [2] = assay: small-animal PET of [18F]4b in rats before/after unlabelled 1; format: in vivo, rat; conditions: 25 min after tracer injection, scanned 2 h after 1 (5 mg/kg), p=0.0002
# Outline: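 Naïve rats were kept under isoflurane (2.5% induction, 1.5–2% maintenance) at about 38°C, with femoral artery and vein catheters. The tracer was given as an i.v. bolus (33±3 MBq) in saline/EtOH/PEG300 (50/15/35). Arterial samples were gamma-counted, and whole-brain TACs were expressed as SUV. Groups were compared by 2-tailed Student's t-test.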
# [3] = format: in vivo, rat
# [4] = plasma protein binding by ultrafiltration; format: in vitro ADME, rat; conditions: 30 min at 37°C, n=3
# Outline: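 Fresh plasma from naïve rats was incubated with the 18F-labelled tracer for 30 min at 37°C. Bound and free tracer were then separated by ultrafiltration through centrifugal filter devices.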
# human Pgp, sequence (P08183 whole entry): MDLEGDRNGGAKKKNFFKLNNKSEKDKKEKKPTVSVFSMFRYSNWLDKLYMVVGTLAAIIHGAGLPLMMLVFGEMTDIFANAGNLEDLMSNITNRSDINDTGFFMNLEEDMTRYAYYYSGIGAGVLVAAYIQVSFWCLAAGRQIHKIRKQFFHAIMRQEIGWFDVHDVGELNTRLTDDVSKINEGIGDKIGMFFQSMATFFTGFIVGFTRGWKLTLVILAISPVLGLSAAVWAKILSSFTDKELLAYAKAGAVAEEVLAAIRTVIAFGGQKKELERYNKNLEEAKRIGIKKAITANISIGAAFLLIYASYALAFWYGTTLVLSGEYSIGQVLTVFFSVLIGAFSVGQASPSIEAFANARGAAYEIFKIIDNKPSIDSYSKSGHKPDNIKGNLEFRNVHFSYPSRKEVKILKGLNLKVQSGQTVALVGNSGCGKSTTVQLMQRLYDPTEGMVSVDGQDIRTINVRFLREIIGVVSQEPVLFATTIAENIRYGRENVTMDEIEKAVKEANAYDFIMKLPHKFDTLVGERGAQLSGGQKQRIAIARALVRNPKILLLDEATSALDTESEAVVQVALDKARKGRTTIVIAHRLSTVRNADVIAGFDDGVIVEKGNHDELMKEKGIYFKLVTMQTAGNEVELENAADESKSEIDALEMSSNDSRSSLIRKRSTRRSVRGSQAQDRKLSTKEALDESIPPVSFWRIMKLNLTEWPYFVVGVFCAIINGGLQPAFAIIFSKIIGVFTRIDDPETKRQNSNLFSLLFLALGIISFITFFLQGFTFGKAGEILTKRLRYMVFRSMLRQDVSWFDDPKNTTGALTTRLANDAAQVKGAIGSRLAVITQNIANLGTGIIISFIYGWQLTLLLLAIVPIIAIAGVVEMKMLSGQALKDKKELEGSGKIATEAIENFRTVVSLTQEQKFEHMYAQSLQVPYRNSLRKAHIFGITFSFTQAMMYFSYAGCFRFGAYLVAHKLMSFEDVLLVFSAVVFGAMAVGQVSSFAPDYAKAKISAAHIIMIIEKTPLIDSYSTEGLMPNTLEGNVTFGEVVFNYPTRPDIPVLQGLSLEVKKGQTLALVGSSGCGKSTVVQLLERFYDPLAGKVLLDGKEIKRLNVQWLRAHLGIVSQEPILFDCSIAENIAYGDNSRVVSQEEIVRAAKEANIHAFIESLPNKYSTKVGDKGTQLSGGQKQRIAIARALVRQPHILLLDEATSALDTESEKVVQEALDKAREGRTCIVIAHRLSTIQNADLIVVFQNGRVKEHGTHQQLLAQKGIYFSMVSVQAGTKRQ
smiles,measurement,setting,value
"COc1cc2c(cc1OC)CN(CCc1ccc(NC(=O)c3cc(Cl)cc4c(=O)c5cccc(OC)c5[nH]c34)cc1)CC2 [4d, 2-Chloro-N-(4-(2-(6,7-dimethoxy-1,2,3,4-tetrahydroisoquinolin-2-yl)ethyl)phenyl)-5-methoxyacridone-4-carboxamide]",logIC50,human Pgp,0.14±0.08
"COc1cc2c(cc1OC)CN(CCc1ccc(NC(=O)c3ccc(Cl)c4c(=O)c5cccc(OC)c5[nH]c34)cc1)CC2 [4a, 1-Chloro-N-(4-(2-(6,7-dimethoxy-1,2,3,4-tetrahydroisoquinolin-2-yl)ethyl)phenyl)-5-methoxyacridone-4-carboxamide]",logIC50,human Pgp,0.58±0.04
COc1cc2c(cc1OC)CN(CCc1ccc(NC(=O)c3cc(OC)c(OC)cc3NC(=O)c3cnc4ccccc4c3)cc1)CC2 [tariquidar],BCRP transport,human BCRP,avid substrate of BCRP
"COc1cc2c(cc1OC)CN(CCc1ccc(NC(=O)c3ccc([N+](=O)[O-])c4c(=O)c5cccc(OC)c5[nH]c34)cc1)CC2 [4c, N-(4-(2-(6,7-dimethoxy-1,2,3,4-tetrahydroisoquinolin-2-yl)ethyl)phenyl)-5-methoxy-1-nitroacridone-4-carboxamide]",logIC50,human Pgp,0.21±0.07
"COc1cc2c(cc1OC)CN(CCc1ccc(NC(=O)c3cc(F)cc4c(=O)c5cccc(OC)c5[nH]c34)cc1)CC2 [4e, N-(4-(2-(6,7-dimethoxy-1,2,3,4-tetrahydroisoquinolin-2-yl)ethyl)phenyl)-2-fluoro-5-methoxyacridone-4-carboxamide]",logIC50,human Pgp,−0.21±0.08
"COc1cc2c(cc1OC)CN(CCc1ccc(NC(=O)c3cccc4c(=O)c5cccc(OC)c5[nH]c34)cc1)CC2 [compound 1, elacridar]",Maximal inhibitory effect (%),"human Pgp; human, pH 7.4",100%
same,dose at which brain uptake of [11C]1 started to increase,Pgp/BCRP at the BBB [1],greater than 0.1 mg/kg
same,half-maximum effect dose for increase of [11C]1 brain uptake,Pgp/BCRP at the BBB [1],1.55 mg/kg
same,stimulation of ATPase activity,Pgp,does not stimulate
"COc1cc2c(cc1OC)CN(CCc1ccc(NC(=O)c3ccc([18F])c4c(=O)c5cccc(OC)c5[nH]c34)cc1)CC2 [[^18F]4b, 1-[^18F]fluoroelacridar]",brain activity uptake increase after unlabelled 1 (group 2 vs group 1),Pgp/BCRP at the BBB [2],9.5 times
same,total radioactivity in brain in the form of unchanged tracer,"[3]; rat brain extracts, 40 min after injection, HPLC",> 90%
same,"total radioactivity in the form of unchanged tracer, HPLC of SPE fraction 3","[3]; rat plasma, 40 min sample",72±27%
same,protein-bound in rat plasma,[4],98.0±1.7%
"COc1cc2c(cc1OC)CN(CCc1ccc(NC(=O)c3ccc(F)c4c(=O)c5cccc(OC)c5[nH]c34)cc1)CC2 [4b, N-(4-(2-(6,7-dimethoxy-1,2,3,4-tetrahydroisoquinolin-2-yl)ethyl)phenyl)-1-fluoro-5-methoxyacridone-4-carboxamide]",logIC50,human Pgp,0.24±0.04
same,IC50 times higher than 1,"human Pgp; human, pH 7.4",about 4 times
